# Measured values taken from PMC2821697 (Bioorganic & medicinal chemistry, 2009).
# Tests used:
# [1] = test system: MDA-MB-231 (estrogen receptor negative breast cancer); assay: Cell growth inhibition assay; type: cell-based; settings: Homo sapiens, MDA-MB-231, 72 h, read-out: ED50 against MDA-MB-231
# Outline: (§1)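 Trypsinized cells were seeded in 96-well plates, then exposed 72 h to test compound from DMSO-diluted stock. Cells were TCA-fixed, stained with 0.4% SRB for 10 min, and dye solubilized in trizma base; A515. ED50 is the concentration halving net protein increase, mean ± SEM of ≥2 independent determinations.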
# A549 (human lung cancer) = assay: Cell growth inhibition assay; type: cell-based; settings: A549, 72 h, read-out: ED50 against A549
# Outline: as §1
# DU145 (prostate cancer) = assay: Cell growth inhibition assay; type: cell-based; settings: Homo sapiens, DU-145, 72 h, read-out: ED50 against DU145
# [2] = test system: KB (nasopharyngeal carcinoma); assay: Cell growth inhibition assay; type: cell-based; settings: Homo sapiens, 72 h, read-out: ED50 against KB
# Outline: as §1
# [3] = test system: SK-BR-3 (HER2 over-expressing breast cancer); assay: Cell growth inhibition assay; type: cell-based, human; settings: for cancer cell line selectivity: fold more potent against SK-BR-3 compared with other cancer cell lines tested: SK-BR-3 versus six additional tested cancer cell lines; for ED50 against SK-BR-3: mean ED50+SEM, 2 or more independent tests, SRB, 72 h
# Outline: as §1
# [4] = test system: SK-BR-3 breast cancer cell line; assay: MTT assay, SK-BR-3; type: cell-based, human; settings: 72 h, single experiment
# [5] = test system: 184A1 normal breast cell line; assay: MTT assay, 184A1 normal breast cell line; type: cell-based; settings: 72 h, single experiment
# Outline: (§2)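 184A1 and MCF10A were from ATCC. Cells were seeded at 5000/well in the recommended growth medium and incubated overnight. Test compound dissolved in DMSO was then added, followed by 72 h at 37 °C, 5% CO2. MTT reagent was added for 2 h, and formazan was read at OD 570. Data are mean and standard deviation of replicates from a single experiment.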
# [6] = test system: MCF10A normal breast cell line; assay: MTT assay, MCF10A normal breast cell line; type: cell-based; settings: 72 h, single experiment
# Outline: as §2
SMILES,IC50 [2] [µM],cancer cell line selectivity: fold more potent against SK-BR-3 compared with other cancer cell lines tested [3],ED50 against SK-BR-3 [3] [µM],further results
"Cc1cccc2c1ccc1c3occ(C)c3c(=O)oc21 [Compound 1, Neo-tanshinlactone]",> 37.9,,,IC50 [1]: 37.9 ± 1.4 µM; IC50 (A549 (human lung cancer)): 54.2 ± 3.4 µM; IC50 (DU145 (prostate cancer)): 58.3 ± 2 µM
"COc1cc(OC)cc(-c2cc3occ(C)c3c(=O)o2)c1 [Compound 25, 6-(3,5-Dimethoxyphenyl)-3-methyl-4H-furo[3,2-c]pyran-4-one]",> 69.9,100- to 250 fold,0.28 ± 0.01,potency against SK-BR-3 relative to 1 ([3]; ED50 compared with neo-tanshinlactone (1)): approximately threefold; interpolated ED50 against SK-BR-3 [4]: 1.0 µM; interpolated ED50 against 184A1 [5]: 16.8 µM; interpolated ED50 against MCF10A [6]: > 35.0 µM
"CCOc1cccc(-c2cc3occ(C)c3c(=O)o2)c1 [Compound 12, 6-(3-Ethoxyphenyl)-3-methyl-4H-furo[3,2-c]pyran-4-one]",,,0.67 ± 0.03,
"COc1cccc(-c2cc3occ(C)c3c(=O)o2)c1 [Compound 11, 6-(3-Methoxyphenyl)-3-methyl-4H-furo[3,2-c]pyran-4-one]",> 78.1,,,
"COc1cc(-c2cc3occ(C)c3c(=O)o2)cc(OC)c1OC [Compound 27, 3-Methyl-6-(3,4,5-trimethoxyphenyl)-4H-furo[3,2-c]pyran-4-one]",> 63.3,100- to 250 fold,0.44 ± 0.01,
"Cc1cccc(-c2cc3occ(C)c3c(=O)o2)c1 [Compound 10, 3-Methyl-6-m-tolyl-4H-furo[3,2-c]pyran-4-one]",,,1.50 ± 0.04,
